# Source: PubChem BioAssay AID743257 (The Scripps Research Institute Molecular Screening Center, 2014)
# Among all 2,900 compounds or so, about 1,900 (66%) were called active.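 Rule for the calls: active = mean inhibition across replicates above the hit cutoff set in the primary screen (cut at about 8.5% in these data); inactive = the rest.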 So high a share suggests a set chosen from earlier hits. Not all results are given here.
# Biological target: Disintegrin and metalloproteinase domain-containing protein 17 (Homo sapiens) (UniProt P78536)
# Sequence (P78536 215-824 limits assumed): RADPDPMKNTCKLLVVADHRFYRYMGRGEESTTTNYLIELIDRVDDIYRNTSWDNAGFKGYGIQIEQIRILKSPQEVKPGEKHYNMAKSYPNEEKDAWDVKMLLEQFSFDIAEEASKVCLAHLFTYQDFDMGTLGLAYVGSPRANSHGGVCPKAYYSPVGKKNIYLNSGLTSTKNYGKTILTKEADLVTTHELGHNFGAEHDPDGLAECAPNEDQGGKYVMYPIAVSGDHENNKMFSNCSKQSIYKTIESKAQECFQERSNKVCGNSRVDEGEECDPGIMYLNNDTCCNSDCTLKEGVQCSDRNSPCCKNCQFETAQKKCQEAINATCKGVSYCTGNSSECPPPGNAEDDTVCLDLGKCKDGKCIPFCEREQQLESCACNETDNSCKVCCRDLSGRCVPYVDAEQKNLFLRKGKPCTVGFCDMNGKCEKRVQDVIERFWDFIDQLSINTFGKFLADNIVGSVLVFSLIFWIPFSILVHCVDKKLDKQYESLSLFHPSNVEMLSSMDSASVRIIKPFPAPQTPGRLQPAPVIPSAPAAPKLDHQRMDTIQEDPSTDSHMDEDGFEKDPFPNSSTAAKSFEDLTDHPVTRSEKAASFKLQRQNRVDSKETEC
# Assay: ADAM17 inhibitors, hit retest, confirmation, biochemical, QFRET peptide cleavage (AID 743257);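 note: 0% = DMSO wells and 100% = marimastat wells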
# Details: recombinant ADAM17, EDANS/DABCYL QFRET peptide cleavage; at 6.95 µM; stronger effect = higher value
# How it was run: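 Assay system: human ADAM17 protease with quenched FRET peptide substrate / Buffer or medium: 50 mM HEPES buffer, pH 7.5, with 0.01% Brij / Schedule: 30 min preincubation, 3 h reaction / Technique: fluorescence at ex 359 nm, em 460 nm / Read-out: percent inhibition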
row,Structure (SMILES),inhibition
1,COc1cccc(CNc2nc(C(F)(F)F)nc3ccccc23)c1,7.14% (inactive)
2,COc1ccccc1C(=O)NCC(=O)OCC(=O)NNC(=O)c1ccc(Br)cc1,3.39% (inactive)
3,CC(=O)Nc1ccc(S(=O)(=O)N2CCN(CCCOc3cc(C)ccc3C)CC2)cc1,9.43% (active)
4,COc1cc(/C=N/n2c(C)n[nH]c2=S)ccc1OCc1ccccc1,0.43% (inactive)
5,CC(C)(C)c1ccc(S(=O)(=O)NCC2CCN(C(=O)C(=O)c3cc4ccccc4o3)CC2)cc1,15.1% (active)
6,Cc1ccc(-n2c(COc3ccccc3)nnc2SCC(=O)Nc2ccc3c(c2)OCCO3)cc1,15.9% (active)
7,CC(C)(C)N1C(=O)[C@H]2[C@@H](c3ccc(Br)cc3)N3C(=O)N(c4cccc(Cl)c4)C(=O)[C@@]3(C)[C@H]2C1=O,12.8% (active)
8,O=C(Cc1ncc(C(F)(F)F)cc1Cl)Nc1cccc(Br)c1,5.32% (inactive)
9,COc1ccc([C@@H]2[C@@H]3C(=O)N(C(C)(C)C)C(=O)[C@@H]3[C@]3(Cc4ccccc4)C(=O)N(c4cccc(Br)c4)C(=O)N23)cc1,14.3% (active)
10,CC(C)C(=O)Nc1cccc(NC(=S)NC(=O)C(c2ccccc2)c2ccccc2)c1,17.6% (active)
11,C[C@@H]1CN([C@H](C)CO)C(=O)c2cc(-c3ccc(F)cc3)cnc2O[C@H]1CN(C)C(=O)c1ccc(F)cc1,8.52% (inactive)
12,O=C(COc1ccc(Cl)cc1)N1CCN(c2cccc(C(F)(F)F)c2)CC1,9.24% (active)
13,NNC(=O)C1CCCn2c1nc1sc3c(c1c2=O)CCCC3 (centres undefined),1.06% (inactive)
14,Cc1ccc(NC(=S)NNC(=O)CSc2nnc(SCc3ccccc3Cl)s2)cc1,13.7% (active)
15,Cc1ccc(S(=O)(=O)NCCSc2ccccc2)cc1[N+](=O)[O-],7.81% (inactive)
16,O=C(CSc1nc(-c2ccccc2)cs1)Nc1cccc([N+](=O)[O-])c1,14.6% (active)
17,Cc1ccc(Cn2nnc3c(=O)[nH]c(C4CCN(S(=O)(=O)/C=C/c5ccccc5)CC4)nc32)cc1,20.1% (active)
18,CCCCCC(=O)N1C[C@H](O)[C@@H](n2cc(COC(=O)c3ccccc3)nn2)C[C@@H]1c1ccc(C)cc1,13.5% (active)
19,C=CCOc1ccccc1/C=N/NC(=O)Cc1ccccc1,2.48% (inactive)
20,CC(C)N(C(=O)[C@H]1C[C@H](CC(=O)NC(C)(C)C)C(=O)N2CCc3c([nH]c4ccc(Cl)cc34)[C@]12C)C(C)C,8.88% (active)
21,COc1ccc(C(=O)Nc2ccc(C3(C#N)CCCC3)cc2)cc1OC,-0.86% (inactive)

row,Structure (SMILES),inhibition
1,COc1cccc(NC(=O)C2C(c3ccccc3)C2(Cl)Cl)c1 (centres undefined),19.5% (active)
2,Clc1ccc(C(Cn2ccnc2)OCc2ccsc2Cl)c(Cl)c1 (centres undefined),9.7% (active)
3,COc1cccc(/C=N/NC(=O)c2cccc([N+](=O)[O-])c2)c1OS(=O)(=O)c1ccc(C)cc1,13.8% (active)
4,CC1(Cc2cccc(C#N)c2)C(=O)Nc2ccc(-c3cccc(C(F)(F)F)c3)cc21 (centres undefined),16.4% (active)
5,O=C(CC1SC(=Nc2ccccc2)N(Cc2ccccn2)C1=O)Nc1cccc(Cl)c1 (centres undefined),18.4% (active)
6,CC[C@@]12C(=O)N(c3ccccc3)C(=O)N1[C@H](c1ccc(Br)cc1)[C@@H]1C(=O)N(C(C)(C)C)C(=O)[C@@H]12,2.65% (inactive)
7,CCOc1ccccc1C1CC(c2cccc(NS(C)(=O)=O)c2)=NN1C(=O)c1ccccc1 (centres undefined),3.69% (inactive)
8,Cc1ccc(S(=O)(=O)N2CCN(C(=O)COC(=O)c3c(C)cc(C)cc3C)CC2)c(C)c1,9.17% (active)
9,O=C(COC(=O)CCCSc1nc2ccccc2[nH]1)Nc1ccc(Oc2ccccc2)cc1,21.9% (active)
10,CCOC(=O)c1cccc(NC(=O)CN(C)S(=O)(=O)c2ccc(-c3cocn3)s2)c1,6.09% (inactive)
11,CCCn1nc(C(=O)NNC(=O)CSCC(=O)Nc2cc(C)on2)c2ccccc2c1=O,0.67% (inactive)
12,CN(C)S(=O)(=O)c1cccc(NC(=O)COC(=O)C2(c3ccccc3F)CCCC2)c1,14.1% (active)
13,COc1ccc(CC(=O)c2ccc(O)cc2O)cc1OC,1.45% (inactive)
14,COC(=O)N(C)C[C@@H]1OCc2cnnn2CCCC(=O)N([C@@H](C)CO)C[C@@H]1C,0.27% (inactive)
15,O=C1NC(=O)C(c2ccc(Cl)cc2)N1 (centres undefined),13.7% (active)
16,O=C(CSCc1ccc(Br)cc1)Nc1ccc(S(=O)(=O)N2CCCCCC2)cc1,12.6% (active)
17,CCOc1ccc(OCC)c(-c2c(=O)n(OCc3ccc(Cl)cc3)c3ccccc3[n+]2[O-])c1,2.59% (inactive)
18,C=CCC[C@@H](Cc1ccc(F)cc1)C(=O)OC[C@H](Cc1c[nH]c2ccccc12)NC(=O)[C@@H](CC=C)CC(=O)N(CCO)Cc1ccccc1,16.9% (active)
19,COC(C(=O)Nc1ccc(S(=O)(=O)Nc2ccc(C)c(C)c2)cc1)c1ccccc1 (centres undefined),13.7% (active)
20,COc1ccc(CN(C)C(=O)CC(c2ccccc2)c2ccccc2)cc1,5.73% (inactive)
21,O=C(OCc1ccc(-c2ccccc2)cc1)c1cccc(O)c1,15.7% (active)

row,Structure (SMILES),inhibition
1,Cc1ccc(-c2nnc(SCC(=O)Nc3ccc(Oc4ccccc4)cc3)n2Cc2ccco2)cc1,18.5% (active)
2,Cc1sc2nc(SCC(=O)c3ccc(O)c(O)c3)n(Cc3ccco3)c(=O)c2c1C,12.6% (active)
3,C#CCN(C[C@H]1[C@H](OC(=O)NC2CCCC2)[C@H](OC(=O)NC2CCCC2)C[C@H]2C(=O)N(c3ccccc3)C(=O)[C@@H]12)S(=O)(=O)c1ccc(C)cc1,8.59% (inactive)
4,CCCN(CC(=O)NC(=O)NC1CCCCC1)CC(=O)Nc1cc(Cl)ccc1Cl,17.5% (active)
5,CCOC(=O)c1c(Cc2ccc(Cl)cc2)c[nH]c1C,9.85% (active)
6,COCCNC(=O)C(c1ccc(C)o1)N(Cc1ccccc1)C(=O)Cn1nnc2ccccc21 (centres undefined),1.74% (inactive)
7,Cc1nnc(SCC(=O)Nn2cnnc2)s1,1% (inactive)
8,CS(=O)(=O)Nc1cccc(C2=NN(S(=O)(=O)c3ccccc3)C(c3cccs3)C2)c1 (centres undefined),6.85% (inactive)
9,COc1ccc(C(=O)NN2C(=O)C3C(c4ccccc4)C=CC(c4ccccc4)C3C2=O)cc1 (centres undefined),14% (active)
10,CC1(C)C=Cc2c(ccc3c2OC[C@@H](c2ccc(O)cc2O)C3)O1,12.3% (active)
11,O=C(CN1CCN(c2nc(-c3ccccc3)cs2)CC1)NCc1ccc2c(c1)OCO2,12.5% (active)
12,Cn1c(=O)c2c(nc(N/N=C/c3cccs3)n2Cc2ccc(Br)cc2)n(C)c1=O,-12% (inactive)
13,O=C(NCc1ccccc1)C1=C[C@@H](c2ccc(C(F)(F)F)cc2)C[C@@H](OCc2ccc(CO)cc2)O1,21.4% (active)
14,CC(C)(C)OC(=O)CNC(=O)c1[nH]cnc1C(=O)N[C@@H](Cc1ccccc1)C(=O)OCc1ccccc1,20.1% (active)
15,COc1ccc(C(N)c2csc(NC(=O)Nc3cccc(C(F)(F)F)c3)n2)cc1 (centres undefined),6.58% (inactive)
16,NS(=O)(=O)c1ccc(NC(=O)COC(=O)C2(c3ccc(F)cc3)CCCC2)cc1,14.4% (active)
17,COc1ccc(-c2ccc(CN3C(CC(C)C)C(=O)N(Cc4cn(CC5CCCCC5)nn4)CCS3(=O)=O)cc2)cc1 (centres undefined),13.1% (active)
18,COC(=O)c1c(C)[nH]c(C(=O)/C=C/c2ccc(Cl)cc2)c1C,-5.64% (inactive)
19,CCOc1ccccc1CNS(=O)(=O)c1cc(-c2cc(C)no2)ccc1C,3.8% (inactive)
20,Cc1ccc(/C=N/NC(=O)CSc2nc3ccccc3o2)cc1,6% (inactive)
21,Cc1ccc(OCc2nnc(SC/C=C/c3ccccc3)n2Cc2ccco2)cc1,12.5% (active)

row,Structure (SMILES),inhibition
1,CCOc1ccc(Nc2nc(Cc3nnc(SCC(=O)c4ccc(C)cc4)o3)cs2)cc1,8.23% (inactive)
2,COc1ccc(C(=O)C2CCCN(S(=O)(=O)c3cccc(C)c3)C2)c(C)c1 (centres undefined),6.46% (inactive)
3,C=CC(COCc1ccccc1)N(CC(=O)OC)S(=O)(=O)c1cc(Br)ccc1OC (centres undefined),10.1% (active)
4,Cn1nc(C(F)(F)F)c(C(=O)Nc2cccc(C(F)(F)F)c2)c1SCc1ccc(Cl)cc1,19.4% (active)
5,Cc1cc(NC(=O)CN2C(=O)NC(CC(C)C)C2=O)no1 (centres undefined),15.1% (active)
6,COc1ccc(S(=O)(=O)N2CCN(C(C)C(=O)Nc3ccc(C(C)C)cc3)CC2)cc1 (centres undefined),10.8% (active)
7,C=CC[C@H](CC(=O)N(CCO)Cc1ccccc1)C(=O)N[C@@H](COC(=O)[C@@H](CC=C)Cc1ccc(F)cc1)Cc1ccccc1,14.8% (active)
8,COc1ccc(Cl)cc1NC(=O)COC(=O)C(CC(C)C)N1C(=O)C2CC=CCC2C1=O (centres undefined),9.46% (active)
9,CCN1C(=O)C(CC(=O)Nc2cc(C)ccc2C)SC1=Nc1ccc(S(N)(=O)=O)cc1 (centres undefined),7.07% (inactive)
10,O=C(Cc1ccc(Cl)c(Cl)c1)Nc1ccc(SC(F)F)cc1,25.1% (active)
11,COc1cc(NC(=O)CCS(=O)(=O)c2ccc3c(c2)oc(=O)n3C)cc(OC)c1,6.47% (inactive)
12,Cc1cc(C)cc(NS(=O)(=O)c2ccc(Oc3ncc(C(F)(F)F)cc3Cl)cc2)c1,20.1% (active)
13,COc1ccc(-c2cc(C3CCN(c4ncccc4[N+](=O)[O-])CC3)[nH]n2)cc1,13.2% (active)
14,C=C(C)COc1ccc(-c2n[nH]c(C)c2-c2ccccc2)c(O)c1,20.8% (active)
15,CCc1cccc(NC(=O)COC(=O)C2CCN(c3ccc(C(F)(F)F)cn3)CC2)c1,16.5% (active)
16,CCn1c(Cc2cccs2)nnc1SCC(=O)c1ccc(C)cc1,2.25% (inactive)
17,O=C1/C(=C\c2ccsc2)NC(=S)N1c1ccccc1,8.92% (active)
18,O=C(COC(=O)c1ccccc1)Nc1ccccc1Sc1ccccc1,10.7% (active)
19,COc1cc(C2CC(=O)N3CN(Cc4ccccc4)CSC3=C2C#N)ccc1OCc1ccccc1 (centres undefined),15.8% (active)
20,Cc1ccc(-c2n[nH]c(=S)n2/N=C/c2cc3c(cc2[N+](=O)[O-])OCO3)cc1,4.12% (inactive)
21,COc1ccc(CC(N)c2csc(NC(=O)NC(c3ccccc3)c3ccccc3)n2)cc1 (centres undefined),3.55% (inactive)
